Assay outcomes (PubChem)
p97 ATPase inh – human p97 ATPase inhibition | P55072 | recombinant p97 ATPase, Kinase-Glo ATP luminescence, 3 h | inhibition, % at 8 µM | hit rate 0.42% among 220,000; in the data active means inhibition above about 15%;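 further: 0% = DMSO vehicle and 100% = wells lacking enzyme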
MDM2 E3 inh – inhibitors of human Mdm2 E3 ubiquitin ligase; signal enhancement, % at 5 µM; Q00987; cell-based MDM2 ubiquitination luciferase reporter, 2 h; 0 = plate control, 100 = twice control, blank-subtracted; hit rate 0.11% among 210,000;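 active means signal enhancement of 30% or more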;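 further: luminescence tracks abundance of the self-degrading MDM2-luciferase fusion protein; higher signal means inhibition of MDM2 E3 ligase activity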
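Test system: stable mammalian line carrying autodegrading MDM2–luciferase fusion reporter; quantity: 2000 cells in each well; times: 4 h cell settling then 2 h compound exposure, 37 °C; detection: luminescence with SteadyLite reagent, 15 min at room temperature; evaluation: percent signal gain over controls, blank-subtracted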
Cl transport mod – KCC2 (human) Cl- transport modulation; AID 1456; B-score of Tl+ flux slope (higher = more flux/activation; lower = inhibition) at 10 µM; hit rate 2.2% among 190,000; Q9H2X9; KCC2 cells, thallium flux FluoZin-2 fluorescence;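 active means thallium flux slope and its plate-corrected score both differing from the plate sample mean at a set confidence after two filtering rounds, in either direction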;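 further: slope of fluorescence scaled to starting intensity during 10 to 20 s after thallium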
DTT redox prof – compounds producing H2O2 with reducing agent – biochemical, NIH compound library profiling, artefact control for MLSCN library redox annotation, primary screen; AID 878; activation, % at 10 µM; DTT-dependent redox cycling H2O2, phenol red/HRP absorbance; 100% = 100 µM peroxide control, 0% = buffer; hit rate 0.03% among 200,000;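 active means activation of at least 50% relative to the plate's high and low controls in the primary single-dose screen; inactive means activation below 50%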;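 further: compound incubated with DTT at 0.8 mM final as the reducing agent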
ROMK primary – modulates human ROMK potassium channel activity; P48048; Tet-inducible ROMK, thallium flux fluorescence; actives lie on both sides; B-score at 10 µM; hit rate 2% among 130,000;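 active means signal ratio slope over the read window, or its plate-corrected B-score, at least 3 SD from the plate mean, either direction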;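 further: B-score of the F/F0 ratio slope over 7 to 12 s after thallium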
Target sequence (P48048 whole entry, looked up): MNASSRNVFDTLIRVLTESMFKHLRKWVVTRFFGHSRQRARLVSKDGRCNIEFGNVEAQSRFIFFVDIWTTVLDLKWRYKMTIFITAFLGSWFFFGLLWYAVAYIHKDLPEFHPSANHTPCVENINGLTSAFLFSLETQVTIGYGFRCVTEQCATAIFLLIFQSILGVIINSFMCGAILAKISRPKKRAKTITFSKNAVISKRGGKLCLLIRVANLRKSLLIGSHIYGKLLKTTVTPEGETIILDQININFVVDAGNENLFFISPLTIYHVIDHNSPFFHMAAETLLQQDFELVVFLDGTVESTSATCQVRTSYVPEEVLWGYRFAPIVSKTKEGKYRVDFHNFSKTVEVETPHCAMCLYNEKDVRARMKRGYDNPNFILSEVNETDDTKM
PKD1 inh – PKD1 (human) kinase inhibition; hit rate 0.056% among 200,000; Q15139; PKD1 kinase fluorescence polarization assay; inhibition, % (test concentration not listed); AID 797; in the data active means inhibition above about 50%
p97 confirm – confirmation of human p97 ATPase inhibitors. shares compounds with p97 ATPase inh. inhibition, % at 8 µM. recombinant p97 ATPase, Kinase-Glo ATP luminescence. AID 1517. hit rate 44% among 760;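 active means percent inhibition of p97 ATPase above a set limit, the primary screen's mean plus 3 SD, cut at about 15% in these data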;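 further: 0% = DMSO wells and 100% = wells lacking p97 protein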
Active calls of the source: *; x = no result given. Hits are enriched below; roughly 3.4% of the tested compounds scored in any of these assays.

SMILES	p97 ATPase inh	MDM2 E3 inh	Cl transport mod	DTT redox prof	ROMK primary	PKD1 inh	p97 confirm
O=C(N[C@@H](Cc1ccccc1)C(=O)OCc1ccccc1)c1nc[nH]c1C(=O)NCc1ccccc1	17*	x	2	1	x	-3	20*
COc1cccc(-c2nnc(SCC(=O)N3CC(C)CC(C)C3)o2)c1 (stereo not given)	-8	-8	0.95	-2	x	-7	x
CC1=NN(c2ccc(C)cc2C)C(=O)C1C(c1cccc(O)c1)C1C(=O)N(c2ccc(C)cc2C)N=C1C (stereo not given)	23*	-12	-0.67	1	0.18	-4	6
CC(C)(C)c1cc(CCC(=O)NN)cc(C(C)(C)C)c1O	2	-4	0.091	-1	-0.072	-1	x
CCN(CC)Cc1ccccn1	8	-21	-0.59	x	x	x	x
COc1ccc(S(=O)(=O)O/N=C2\CCCc3ccccc32)cc1	18*	-16	0.65	0	-0.66	0	4
COC(=O)c1cccc(Nc2ncnc3ccc(C)cc23)c1	3	-50	-0.8	0	0.067	3	x
O=C(COc1ccc(C2SCCS2)cc1)NNC(=O)C(Cl)Cl	26*	-9	-3	x	-0.27	x	9
O=[N+]([O-])c1cc(S(=O)(=O)C(F)(F)F)ccc1Sc1nc2ccccc2[nH]1	20*	-14	-1.1	0	0.023	-6	29*
COc1ccc(C(C(=O)Nc2ccc3c(c2)OCO3)N(C)C(=O)Cc2c[nH]c3ccccc23)cc1 (stereo not given)	2	-8	-1.6	1	-0.66	3	x
CSC1=C(C#N)C(C)CC(=O)N1 (stereo not given)	7	-4	-0.77	0	0.88	-12	x
COC(=O)c1cc2c(cc1Cl)N1CCCCCC1=NS2(=O)=O	4	-7	-0.16	x	x	x	x
COc1ccc(/C=N/NC(=O)Cn2ccnc2C)cc1OC	18*	-25	0.81	x	x	x	5
CNc1cc(C)nc(-n2nc(C)cc2C)n1	2	-12	x	0	-0.31	8	x
CN(C)S(=O)(=O)c1ccc2c(c1)nc(CCC(=O)O)n2C	16*	-3	-0.09	0	-0.34	-2	7
O=C(CCl)Nc1cn(-c2ccccc2)nc1-c1ccc(F)cc1	17*	-4	-0.028	0	-0.0026	-5	26*
C#CCOCCOCCOCCNc1nc(N2CCN(C(=O)[C@H](Cc3cc4ccccc4[nH]3)n3cc([C@@H](N)C(C)CC)nn3)CC2)nc(N2CCN(C(=O)[C@H](Cc3cc4ccccc4[nH]3)n3cc([C@@H](N)Cc4ccc(O)cc4)nn3)CC2)n1 (stereo not given in full)	17*	x	-2	0	x	11	26*
CC1=NN(c2ccc(C)c(C)c2)C(=O)/C1=C/c1ccc2c(c1)n(C)c(=O)n2C	25*	-18	0.57	1	-0.43	-3	-1
CC1CCCC(NCC(O)COC(c2ccc(F)cc2)c2ccc(F)cc2)C1C (stereo not given)	15*	-18	x	0	0.024	4	8
COc1ccc(-c2c(C)[nH]n3c(=O)c(Cc4ccccc4)c(C)nc23)cc1OC	4	1	-0.64	0	0.13	-5	x
COc1ccc(-n2c(C)cc(/C=C3\SC(=S)N(Cc4ccco4)C3=O)c2C)cc1	0	-2	1.2	0	-0.13	-6	x
O=C1CC(=O)N(c2cccc(F)c2)N1	22*	-3	1.1	0	-0.006	-3	9
O=C(Nc1ccn(Cc2ccccc2F)n1)c1ccc(COc2cc(Cl)ccc2Cl)o1	-1	3	1.1	-4	0.2	-7	x
S=C1Cc2ccccc2N1	32*	-6	0.71	x	0.91	x	67*
CCN(CC)S(=O)(=O)c1cc(NC(=O)c2n[nH]c(=O)c3ccccc23)ccc1C	1	1	-0.35	-1	1.2	-2	x
SMILES	p97 ATPase inh	MDM2 E3 inh	Cl transport mod	DTT redox prof	ROMK primary	PKD1 inh	p97 confirm
O=C(O)CCC(=O)c1ccc2ccc3cccc4ccc1c2c34	19*	-5	-4.4	x	x	x	25*
CC(C)Oc1ccc(CCC(=O)NNC(=S)Nc2ccccc2)cc1	-5	-1	0.81	x	x	x	x
COc1cc(OC)c(OC)cc1/C=N/N(C)c1ccccc1	-3	-8	-0.67	-18	x	-3	x
Cc1cc(C)n(Cc2ccc(C(=O)O)cc2)n1	0	-14	0.093	0	-0.25	7	x
O=C(CSc1nc2c(c(=O)n1-c1ccccc1)SCC2)N1CCOCC1	-2	-16	-0.032	0	x	1	x
COc1ccc(C)cc1NC(=O)C(Sc1nnnn1C)c1ccccc1 (stereo not given)	5	-1	0.94	0	0.014	4	x
CN(CCC#N)C(=O)CSc1nc2scc(-c3ccccc3)c2c(=O)[nH]1	16*	-3	-1.6	0	0.38	-9	9
COc1cc(/C=c2\sc3n(c2=O)C(c2ccccc2)C(c2ccccc2)=NN=3)ccc1O (stereo not given)	16*	-18	0.46	-5	x	-7	9
CCCc1nc2c(C)ccc(C)c2c(N)c1CC	-2	-7	x	1	x	1	x
COC(C(=O)NCc1ccc(C)cc1)c1ccccc1 (stereo not given)	-4	13	-0.011	0	1.7	5	x
O=C(Nc1ccc(F)cc1)C1C(c2ccccc2)C1(Cl)Cl (stereo not given)	41*	-4	-0.69	0	-0.65	3	47*
COc1ccc(C(=O)NCCCc2nc3ccccc3n2Cc2ccccc2C)cc1OC	3	x	-1.4	0	-2.2	-16	x
